Data reported in ChEMBL document CHEMBL4184322, “Coupling of an Acyl Migration Prodrug Strategy with Bio-activation To Improve Oral Delivery of the HIV-1 Protease Inhibitor Atazanavir” (J Med Chem, 2018).
≈ marks a conversion by molar mass, not a printed value.

Key:
Rattus norvegicus [1] = experiment: Trough concentration in Sprague-Dawley rat assessed as atazanavir at 3 mg/kg, po equiv of atazanavir at 24 hrs by UPLC/MS/MS method; format: ADME, organism-based; settings: in vivo; for concentration: read-out: Cmin
Rattus norvegicus [2] = experiment: Oral bioavailability in Sprague-Dawley rat assessed as atazanavir at 3 mg/kg equiv of atazanavir after 0.25 to 24 hrs by UPLC/MS/MS method; format: ADME, organism-based; settings: in vivo
Rattus norvegicus [3] = experiment: Cmax in Sprague-Dawley rat assessed as atazanavir at 3 mg/kg, po equiv of atazanavir after 0.25 to 24 hrs by UPLC/MS/MS method; format: ADME, organism-based; parameters: dose 3 mg/kg, route oral; settings: in vivo
[4] = Solubility of the compound in phosphate buffer at pH 6.5 at 25 degC by UPLC method; format: physicochemical
[5] = Half life of the compound in 0.1 N aqueous HCl at pH 1 at 37 degC after 24 hrs by UPLC method; format: physicochemical
[6] = Half life in rat whole blood at 1 uM after 5 to 90 mins by UPLC-MS/MS method; format: ADME, tissue-based
Rattus norvegicus [7] = experiment: Tmax in Sprague-Dawley rat assessed as atazanavir at 3 mg/kg, po equiv of atazanavir after 0.25 to 24 hrs by UPLC/MS/MS method; format: ADME, organism-based; settings: in vivo
Rattus norvegicus [8] = experiment: Oral bioavailability in Sprague-Dawley rat assessed as atazanavir at 3 mg/kg equiv of atazanavir after 0.25 to 24 hrs by UPLC/MS/MS method relative to atazanavir; format: ADME, organism-based; settings: in vivo
[9] = Solubility of the compound in acetate buffer at pH 4 at 25 degC by UPLC method; format: physicochemical
[10] = Apparent permeability across apical to basolateral side in human Caco2 cells; format: ADME, cell-based; settings: Caco-2
[11] = Apparent permeability across basolateral to apical side in human Caco2 cells; format: ADME, cell-based; settings: Caco-2
[12] = Solubility of the compound in 0.1 N aqueous HCl at pH 1 at 25 degC by UPLC method; format: physicochemical
Rattus norvegicus [13] = experiment: AUClast in Sprague-Dawley rat assessed as atazanavir at 3 mg/kg, po equiv of atazanavir after 0.25 to 24 hrs by UPLC/MS/MS method; format: ADME, organism-based; parameters: time upper 24 hr, dose 3 mg/kg, time lower 0.25 hr, route oral; settings: in vivo
[14] = Half life in rat hepatocytes at 1 uM after 5 to 120 mins by UPLC-MS/MS method; format: ADME, cell-based, Hepatocyte
[15] = Half life of the compound in phosphate buffer at pH 6.5 at 37 degC after 24 hrs by UPLC method; format: physicochemical
[16] = Efflux ratio of apparent permeability across basolateral to apical over apical to basolateral side in human Caco2 cells; format: ADME, cell-based; settings: Caco-2
[17] = Half life of the compound in acetate buffer at pH 4 at 37 degC after 24 hrs by UPLC method; format: physicochemical
Rattus norvegicus [18] = experiment: Ratio of AUClast in Sprague-Dawley rat at 3 mg/kg, po equiv of atazanavir to AUC in Sprague-Dawley rat assessed as atazanavir at 3 mg/kg, po equiv of atazanavir; format: ADME, organism-based; settings: in vivo
Rattus norvegicus [19] = experiment: AUC (0 to 24 hrs) in Sprague-Dawley rat assessed as atazanavir at 10 mg/kg, po equiv of atazanavir by UPLC/MS/MS method; format: ADME, organism-based; parameters: time < 24 hr, dose 10 mg/kg, route oral; settings: in vivo
Rattus norvegicus [20] = experiment: Cmax in Sprague-Dawley rat assessed as (2S,3S)-3-Amino-1-(2-((S)-2-((methoxycarbonyl)amino)-3,3-dimethylbutanoyl)-1-(4-(pyridin-2-yl)benzyl)hydrazinyl)4-phenylbutan-2-yl (S)-2-((Methoxycarbonyl)amino)-3,3-dimethylbutanoate Dihydrochloride at 3 mg/kg, po equiv of atazanavir after 0.25 to 24 hrs by UPLC/MS/MS method; format: ADME, organism-based; parameters: dose 3 mg/kg, route oral; settings: in vivo
Rattus norvegicus [21] = experiment: AUClast in Sprague-Dawley rat assessed as (2S,3S)-3-Amino-1-(2-((S)-2-((methoxycarbonyl)amino)-3,3-dimethylbutanoyl)-1-(4-(pyridin-2-yl)benzyl)hydrazinyl)4-phenylbutan-2-yl (S)-2-((Methoxycarbonyl)amino)-3,3-dimethylbutanoate Dihydrochloride at 3 mg/kg, po equiv of atazanavir after 0.25 to 24 hrs by UPLC/MS/MS method; format: ADME, organism-based; parameters: time lower 0.25 hr, dose 3 mg/kg, time upper 24 hr, route oral; settings: in vivo
Rattus norvegicus [22] = experiment: AUC (0 to 24 hrs) in famotidine treated Sprague-Dawley rat assessed as atazanavir at 10 mg/kg, po equiv of atazanavir by UPLC/MS/MS method; format: ADME, organism-based; parameters: time < 24 hr, dose 10 mg/kg, route oral; settings: in vivo
How it was run: (§1)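 Rat gastric pH model. Gastric pH was modulated by pretreatment with either pentagastrin or famotidine. Dosing was oral as a suspension in 0.5% methyl cellulose / 99.5% water, with parent AUC0–24 h determined in each arm.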

Rattus norvegicus [23] = experiment: Tmax in Sprague-Dawley rat assessed as (2S,3S)-3-Amino-1-(2-((S)-2-((methoxycarbonyl)amino)-3,3-dimethylbutanoyl)-1-(4-(pyridin-2-yl)benzyl)hydrazinyl)4-phenylbutan-2-yl (S)-2-((Methoxycarbonyl)amino)-3,3-dimethylbutanoate Dihydrochloride at 3 mg/kg, po equiv of atazanavir after 0.25 to 24 hrs by UPLC/MS/MS method; format: ADME, organism-based; settings: in vivo
Rattus norvegicus [24] = experiment: Trough concentration in Sprague-Dawley rat assessed as (2S,3S)-3-Amino-1-(2-((S)-2-((methoxycarbonyl)amino)-3,3-dimethylbutanoyl)-1-(4-(pyridin-2-yl)benzyl)hydrazinyl)4-phenylbutan-2-yl (S)-2-((Methoxycarbonyl)amino)-3,3-dimethylbutanoate Dihydrochloride at 3 mg/kg, po equiv of atazanavir at 24 hrs by UPLC/MS/MS method; format: ADME, organism-based; settings: in vivo, read-out: Cmin
Rattus norvegicus [25] = experiment: AUC (0 to 24 hrs) in pentagastrin treated Sprague-Dawley rat assessed as atazanavir at 10 mg/kg, po equiv of atazanavir by UPLC/MS/MS method; format: ADME, organism-based; parameters: dose 10 mg/kg, time < 24 hr, route oral; settings: in vivo; how it was run: as §1
[26] = Tmax in Sprague-Dawley rat at 3 mg/kg, po after 0.25 to 24 hrs by UPLC/MS/MS method; format: ADME, organism-based; settings: in vivo
[27] = Oral bioavailability in Sprague-Dawley rat at 3 mg/kg after 0.25 to 24 hrs by UPLC/MS/MS method; format: ADME, organism-based; settings: in vivo
[28] = AUC (0 to 24 hrs) in pentagastrin treated Sprague-Dawley rat at 10 mg/kg, po by UPLC/MS/MS method; format: ADME, organism-based; parameters: dose 10 mg/kg, time < 24 hr, route oral; settings: in vivo
How it was run: (§2)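 Rat gastric-pH model: gastric pH raised with famotidine or lowered with pentagastrin before oral dosing […] as a suspension in 0.5% methyl cellulose / 99.5% water; plasma atazanavir (parent) AUC0–24 h determined.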

[29] = AUC (0 to 24 hrs) in Sprague-Dawley rat at 10 mg/kg, po by UPLC/MS/MS method; format: ADME, organism-based; parameters: dose 10 mg/kg, time < 24 hr, route oral; settings: in vivo
Rattus norvegicus [30] = experiment: Ratio of AUC in pentagastrin treated Sprague-Dawley rat at 10 mg/kg, po to AUC in famotidine treated Sprague-Dawley rat at 10 mg/kg, po; format: ADME, organism-based; settings: in vivo
How it was run: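 Oral suspension in 0.5% methyl cellulose / 99.5% water, given to rats whose gastric pH was modulated by pretreatment with pentagastrin or famotidine.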

Rattus norvegicus [31] = experiment: AUClast in Sprague-Dawley rat at 3 mg/kg, po after 0.25 to 24 hrs by UPLC/MS/MS method; format: ADME, organism-based; parameters: time 0.25-24 hr, dose 3 mg/kg, route oral; settings: in vivo
[32] = AUC (0 to 24 hrs) in famotidine treated Sprague-Dawley rat at 10 mg/kg, po by UPLC/MS/MS method; format: ADME, organism-based; parameters: dose 10 mg/kg, time < 24 hr, route oral; settings: in vivo; how it was run: as §2
[33] = Trough concentration in Sprague-Dawley rat at 3 mg/kg, po at 24 hrs by UPLC/MS/MS method; format: ADME, organism-based; settings: in vivo, read-out: Cmin
Rattus norvegicus [34] = experiment: Cmax in Sprague-Dawley rat at 3 mg/kg, po after 0.25 to 24 hrs by UPLC/MS/MS method; format: ADME, organism-based; parameters: dose 3 mg/kg, route oral; settings: in vivo

SMILES	Cmax (Rattus norvegicus [3]) [nM]	concentration (Rattus norvegicus [1]) [nM]	solubility [4] [µg/mL]	half-life [5] [h]	half-life at 1 µM [6] [h]	Tmax (Rattus norvegicus [7]) [h]	F (Rattus norvegicus [8]) [%]	solubility [9] [µg/mL]	Papp A→B [10] [×10⁻⁶ cm/s]	Papp B→A [11] [×10⁻⁶ cm/s]	solubility [12] [µg/mL]	AUClast (Rattus norvegicus [13]) [µM·h]	half-life at 1 µM [14] [h]	half-life [15] [h]	efflux ratio [16]	half-life [17] [h]	Ratio AUC (Rattus norvegicus [18])	further results
COC(=O)N[C@H](C(=O)N[C@@H](Cc1ccccc1)[C@H](CN(Cc1ccc(-c2ccccn2)cc1)NC(=O)[C@@H](NC(=O)OC)C(C)(C)C)OC(=O)[C@@H](N)C(C)C)C(C)(C)C.Cl.Cl	10	–	–	–	–	–	–	–	–	–	–	–	–	–	–	–	–	Cmin (Rattus norvegicus [1]; BLD = below limit of detection): Bld; F (Rattus norvegicus [2]): 2.2%
COC(=O)N[C@H](C(=O)NN(Cc1ccc(-c2ccccn2)cc1)C[C@H](OC(=O)[C@@H](NC(=O)OC)C(C)(C)C)[C@H](Cc1ccccc1)NC(=O)OC(OC(=O)[C@H](N)C(C)C)C(C)C)C(C)(C)C.Cl.Cl (stereo partly drawn)	37	0.3	27	> 500	> 2	2.3	8.7	> 1430	< 1.5	7.3	> 500	0.167	0.883	215	> 5	> 500	50.5	–
COC(=O)N[C@H](C(=O)NN(Cc1ccc(-c2ccccn2)cc1)C[C@H](OC(=O)[C@@H](NC(=O)OC)C(C)(C)C)[C@H](Cc1ccccc1)NC(=O)OC(OC(=O)[C@@H](N)C(C)C)C(C)C)C(C)(C)C.Cl.Cl (stereo partly drawn)	310	4.5	10	> 500	> 2	1.7	75.3	120	< 1.5	11.4	> 1100	1.446	0.933	108	> 8	> 500	3.4	AUC (Rattus norvegicus [19]): 2.093 µM·h; Cmax (Rattus norvegicus [20]): 124 nM; AUClast (Rattus norvegicus [21]): 0.579 µM·h; AUC (Rattus norvegicus [22]): 1.275 µM·h; Tmax (Rattus norvegicus [23]): 1.7 h; concentration (Rattus norvegicus [24]): 2 nM; AUC (Rattus norvegicus [25]): 1.332 µM·h
COC(=O)N[C@H](C(=O)N[C@@H](Cc1ccccc1)[C@@H](O)CN(Cc1ccc(-c2ccccn2)cc1)NC(=O)[C@@H](NC(=O)OC)C(C)(C)C)C(C)(C)C [ATAZANAVIR]	–	–	< 1	> 500	> 2	–	–	< 1	–	47	1690 (≈ 2400 µM)	–	0.467	> 500	> 31	> 500	–	Tmax [26]: 0.5 h; bioavailability [27]: 20%; AUC(0-t) at 24 h [28]: 2.46 µM·h; AUC(0-t) at 24 h [29]: 0.24 µM·h; Ratio AUC (Rattus norvegicus [30]): 492; AUClast (Rattus norvegicus [31]): 0.384 µM·h; AUC(0-t) at 24 h [32]: 0.005 µM·h; concentration at 24 h [33]: 0.25 nM; Cmax (Rattus norvegicus [34]): 266 nM
